Reference: paper PMC3985958 (ACS Chemical Biology, 2014)

What was measured:
MDM2 [1] = target: MDM2 (Homo sapiens, UniProt Q00987); assay type: binding; conditions: SAR summary, unsubstituted indole
MOLM-13 cells = experiment: Apoptosis analysis Annexin-V/PI; conditions: for viable cells: separated enantiomers, after 72 h
PBMCs = experiment: Viability of freshly isolated PBMCs; assay type: cell-based, human; conditions: 72 h, data not shown
MDM2 [2] = experiment: Western blot analysis in MOLM-13 cells; assay type: cell-based, human; conditions: 20 μM; 6, 12, 24 h
p53 = experiment: Western blot analysis in MOLM-13 cells; assay type: cell-based, human; conditions: 20 μM; 6, 12, 24 h
primary AML blasts = experiment: Apoptosis; assay type: cell-based, human; conditions: 20 μM, 72 h
MDM4 = experiment: Western blot analysis in MOLM-13 cells; assay type: cell-based, human; conditions: 20 μM; 6, 12, 24 h
Method in brief: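 MOLM-13 cells (wt p53) grown in RPMI 1640 with 10% heat-inactivated FBS, harvested in log phase. Treated with 20 µM test compound or left untreated, then lysed at 6, 12 and 24 h (1 × 10^6 cells). Equal protein run on 12% SDS-PAGE and electroblotted to PVDF. Loading checked by Ponceau S and β-actin. HRP secondaries with chemiluminescent detection.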

caspase 3 and 7 = experiment: CaspaseGlo 3/7 assay in MOLM-13 cells; assay type: cell-based, human; conditions: 20 μM, 24 h, relative to untreated control

Sequence of MDM2 (Homo sapiens, UniProt Q00987) (Q00987 1-125): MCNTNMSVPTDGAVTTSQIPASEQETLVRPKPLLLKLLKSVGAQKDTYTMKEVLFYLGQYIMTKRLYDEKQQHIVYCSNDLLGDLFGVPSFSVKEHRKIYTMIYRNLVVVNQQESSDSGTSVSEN

CC(=O)N(CC(C)C)C(C(=O)NCc1ccccc1)c1c[nH]c2ccccc12 (stereo not shown) [5a]
activity (binding to MDM2) in words (MDM2 [1]): inactive

COc1ccc(C2=N[C@@H](c3ccc(Cl)cc3)[C@@H](c3ccc(Cl)cc3)N2C(=O)N2CCNC(=O)C2)c(OC(C)C)c1 [Nutlin-3, reference compound]
apoptotic effect in words (MOLM-13 cells; 20 μM, 72 h): high induction of apoptosis
toxic effect on PBMCs (viability) (PBMCs): higher toxic effect on PBMCs than (+)-YH239-EE

CCOC(=O)c1[nH]c2cc(Cl)ccc2c1C(C(=O)NC(C)(C)C)N(C=O)Cc1ccc(Cl)cc1 (single isomer, unassigned; (-)) [(−)-YH239-EE]
viable cells (MOLM-13 cells): 51.5%

CC(=O)N(Cc1ccccc1)C(C(=O)NCc1ccccc1)c1c[nH]c2ccccc12 (stereo not shown) [5b]
activity (binding to MDM2) in words (MDM2 [1]): inactive

(+)-YH239-EE
MDM2 levels (MDM2 [2]): MDM2 levels raised after 12 h
induction of p53 (p53): induction of p53 could be observed after 6 h
response of patient samples with lower blast (<45%) counts (primary AML blasts): no response
share of tested samples with increased induction of apoptosis (primary AML blasts; 8 primary patient samples): 2/3
level of MDM4 (MDM4): no effect
activation of caspase 3 and 7 (caspase 3 and 7): significant higher activation of caspase 3 and 7 after 24 h than (−)-YH239-EE and Nutlin-3
viable cells (MOLM-13 cells): 13.7%
toxic effect on PBMCs (viability) (PBMCs): less cytotoxic than Nutlin-3
